An excerpt weighted towards active compounds, which were near 1.9% of everything screened.
STEP block: STEP phosphatase inhibitors, primary screen, biochemical, fluorescence intensity, uHTS. Tyrosine-protein phosphatase non-receptor type 5 (Homo sapiens), P54829. recombinant STEP, OMFP fluorogenic substrate. inhibition, % at 20 µM. 0.25% of 360,000 active. AID 588621, 2011;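 active = inhibition at 20 µM, scaled per plate between control wells, above about 37%, limit read from the data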;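 note: 0% = DMSO with enzyme and substrate and 100% = substrate only without enzyme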
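Test system: STEP tyrosine phosphatase / Reagent: OMFP at 25 µM / Doses: 20 µM, 1% DMSO / Read-out: percent inhibition scaled to no-enzyme and uninhibited-enzyme controls, plate-pattern corrected / Detection: FITC-channel fluorescence of OMFP product / Medium: Bis-Tris buffer pH 6.0, 2.5 mM DTT, 0.005% Tween 20 / Schedule: 20 min at room temperature, dark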
Scp1 inh: Scp-1 phosphatase inhibitors, primary screen, biochemical, colorimetric, uHTS; Carboxy-terminal domain RNA polymerase II polypeptide A small phosphatase 1 (Homo …; Recombinant Scp1, phosphopeptide, malachite green phosphate absorbance; inhibition, % at 20 µM; 0.88% of 340,000 active; AID 493091, 2011;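 active = inhibition above about 50% at 20 µM, limit read from the data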;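 note: plate controls were DMSO wells with enzyme for no effect and wells lacking enzyme for full effect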
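assay system = SCP-1 phosphatase catalytic domain, residues 76-261 | buffer or medium = 50 mM Tris acetate pH 5.5, 0.005% Tween-20, 10 mM MgCl2 | incubation = enzyme reaction 45 min at room temperature, colour 5 min, stabilisation 30 min | signal = Phosphate-binding colour reagent, absorbance read at 630 nm | measure = % inhibition at 20 µM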
LMPTP block: LMPTP phosphatase inhibitors, primary screen, biochemical, fluorescence intensity, uHTS; recombinant LMPTP-A, OMFP fluorogenic substrate; inhibition, % at 20 µM; 0.22% of 360,000 active; AID 651560, 2012;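 active = compounds that cut the enzyme signal by at least half of the control window in the single-dose screen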;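 note: plate controls were DMSO wells with enzyme plus substrate for no effect and substrate without enzyme for full effect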
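Test system – LMPTP-A enzyme · Amount – LMPTP-A at 0.625 nM final in the reaction · Buffer or medium – Bis-Tris pH 6.0, DTT, detergent · Reagent – OMFP 400 µM · Doses – single 20 µM dose · Schedule – reaction 50 min, room temperature, dark · Detection – fluorescence intensity of OMFP turnover product · Evaluation – percent inhibition versus substrate-only and uninhibited controls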
CSN deneddyl inh: inhibitors of CSN-mediated cullin deneddylation, primary screen, biochemical, fluorescence polarization, uHTS; 0.38% of 360,000 active; COP9 signalosome complex subunit 5 (Homo sapiens), Q92905; Purified CSN, SCF-Nedd8-OG deneddylation; inhibition, % at 12.5 µM;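 active = pattern-corrected inhibition above about 35%, with an unprinted fluorescence ratio check between 0.5 and 1.5, limit read from the data, passing the limit was not always enough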;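 note: 0% = enzyme with substrate and 100% = substrate without enzyme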
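Material: human Csn5 produced in HEK293T cells; Input: enzyme 0.24 nM; Reagent: SCFSkp2-Nedd8OG substrate at 10 nM final; Dosing: 12.5 µM compound; Incubation: 90 min reaction at room temperature; Detection: fluorescence polarization of the substrate; Evaluation: % inhibition of substrate cleavage by Csn5; Control set: substrate-only high control, full reaction low control.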
SUMO1-SIM PPI: modulators of SUMO1 protein-protein interactions, primary screen, biochemical, uHTS; inhibition, % at 20 µM; Small ubiquitin-related modifier 1 (Homo sapiens), P63165; SUMO1 binding to a labelled peptide, TR-FRET, 1 h; 0.33% of 360,000 active; AID 602429, 2012; in the data active = inhibition above about 37%
DNMT1 inh: human DNMT1 methyltransferase inhibitors, primary screen, biochemical, molecular beacon, fluorescence, HinP1I cleavage, uHTS. DNA (cytosine-5)-methyltransferase 1 (Homo sapiens), P26358. inhibition (reported as % activation of signal), % at 10 µM. 0.83% of 360,000 active
Target sequence (P26358 504-1616 limits assumed): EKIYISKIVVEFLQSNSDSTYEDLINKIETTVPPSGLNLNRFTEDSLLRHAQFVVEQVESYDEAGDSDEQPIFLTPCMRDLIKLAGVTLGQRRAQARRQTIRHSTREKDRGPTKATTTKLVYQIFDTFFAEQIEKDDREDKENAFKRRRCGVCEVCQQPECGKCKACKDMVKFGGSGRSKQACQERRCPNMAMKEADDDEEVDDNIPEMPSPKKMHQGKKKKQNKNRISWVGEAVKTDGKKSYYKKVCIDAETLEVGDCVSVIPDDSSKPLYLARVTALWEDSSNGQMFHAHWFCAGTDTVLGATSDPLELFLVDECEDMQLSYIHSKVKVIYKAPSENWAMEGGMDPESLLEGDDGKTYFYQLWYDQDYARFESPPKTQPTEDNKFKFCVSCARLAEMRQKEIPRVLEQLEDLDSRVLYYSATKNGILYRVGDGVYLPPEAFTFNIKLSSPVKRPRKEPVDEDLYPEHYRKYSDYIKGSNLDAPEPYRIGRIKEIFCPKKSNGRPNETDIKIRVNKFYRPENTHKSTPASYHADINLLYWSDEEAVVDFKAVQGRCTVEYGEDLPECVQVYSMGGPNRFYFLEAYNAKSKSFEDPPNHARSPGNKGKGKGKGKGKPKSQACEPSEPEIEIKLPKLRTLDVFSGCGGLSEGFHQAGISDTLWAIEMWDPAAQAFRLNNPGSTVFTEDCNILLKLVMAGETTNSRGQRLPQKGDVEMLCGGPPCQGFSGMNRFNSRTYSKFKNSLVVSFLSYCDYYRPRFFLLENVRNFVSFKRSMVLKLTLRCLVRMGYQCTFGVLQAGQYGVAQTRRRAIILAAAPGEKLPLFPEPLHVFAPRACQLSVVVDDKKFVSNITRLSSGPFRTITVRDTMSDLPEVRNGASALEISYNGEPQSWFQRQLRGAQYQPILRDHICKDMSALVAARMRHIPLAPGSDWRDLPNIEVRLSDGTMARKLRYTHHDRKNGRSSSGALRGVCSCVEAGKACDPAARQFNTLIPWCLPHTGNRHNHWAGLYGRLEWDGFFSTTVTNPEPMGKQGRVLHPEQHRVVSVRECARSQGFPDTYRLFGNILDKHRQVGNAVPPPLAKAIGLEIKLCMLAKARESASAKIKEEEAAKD
DNMT1 inh conf: DNMT1 methyltransferase inhibitor retest, confirmation, biochemical, molecular beacon, fluorescence, single concentration; shares compounds with DNMT1 inh; DNMT1 molecular beacon HinP1I cleavage; 8% of 2,300 active; inhibition, % at 10 µM;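 active = average inhibition of at least 30% in the single-concentration confirmation test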
Beacon interf: beacon fluorescence artifact counter-screen; AID 602387; shares compounds with DNMT1 inh; 1% of 2,300 active; activation (fluorescence interference), % at 10 µM; DNMT1 molecular beacon spectral interference counterscreen, fluorescence 485/520;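 active = activation of at least 30% at 10 µM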;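 note: DNMT1 catalytic domain with a HinP1I cleavage step and a FAM/dabcyl DNA beacon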
STEP inh conf: STEP phosphatase inhibitor hit confirmation, biochemical, fluorescence intensity, single concentration; shares compounds with STEP block; recombinant STEP, OMFP fluorogenic substrate; inhibition, % at 20 µM; 32% of 520 active; AID 623866, 2012; call rule not given here;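 note: 0% = enzyme with substrate plus DMSO and 100% = substrate without enzyme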
CSN5 deneddyl: Csn5 deneddylation inhibitors, confirmation, biochemical, fluorescence polarization, single concentration, SCF-Nedd8OG substrate; shares compounds with CSN deneddyl inh; Csn5 deneddylation of SCF-Nedd8OG, 90 min; inhibition, % at 16.6 µM; 62% of 540 active; AID 720654, 2013;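 note: 0% = DMSO with enzyme and 100% = no enzyme wells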
MMP2 cntr CSN: MMP-2 protease inhibition counter-screen, confirmation, counter-screen for CSN deneddylation inhibitor project, biochemical, fluorescence, single concentration | 33% of 540 active | inhibition, % at 16.6 µM | recombinant MMP-2, FRET substrate fluorescence, 60 min | AID 720655, 2013 | shares compounds with CSN deneddyl inh;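 active = corrected plate-normalized z-score of 5 or more, or -5 or less, or inhibition of 15% or more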;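 note: plate controls were DMSO wells with enzyme for no effect and buffer wells lacking MMP-2 for full effect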
Thrombin cntr: thrombin (bovine) inhibition, counter-screen for CSN hits. shares compounds with CSN deneddyl inh. inhibition, % at 16.6 µM. bovine thrombin cleavage of Ub4-pepOG, fluorescence polarization. 49% of 540 active. AID 720656;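 active = inhibition at or above a set limit, with a fluorescence interference ratio between 0.5 and a set maximum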
Starred values were filed as active, the others as inactive; . = no result given. Cut-off read from the data, not from the text of the source, unless noted: active = inhibition above about 50%; inactive = the rest.

SMILES	STEP block	Scp1 inh	LMPTP block	CSN deneddyl inh	SUMO1-SIM PPI	DNMT1 inh	CSN5 deneddyl	MMP2 cntr CSN	Thrombin cntr	others
O=C1NC(=O)N(Cc2ccc(F)cc2)C(=O)/C1=C\c1ccc(N2CCCC2)cc1	-0.6	-5.1	10.9	38.0*	10.4	40.6	98.3*	0.9	5.7
Cc1ccc(Cn2cc(C=O)c(-c3ccc(C)cc3)n2)cc1	73.5*	-9.6	3.3	-4.8	3.4	2.3	.	.	.	STEP inh conf=26.8*
CC[C@H]1CN2CCC1C[C@@H]2[C@@H](O)c1ccnc2ccc(OC)cc12 (stereo partly specified)	0.5	4.8	0.5	-0.7	2.0	2.4	.	.	.
CCN(CC)c1ccc(/C=C2\C(=O)NC(=O)N(CC3CCCO3)C2=O)cc1 (stereo unspecified)	-3.5	-1.8	0.0	7.5	-1.4	-1.2	.	.	.
Cc1ccccc1NC(=NCCCN1CC1)Nc1ccccc1C	7.8	14.6	21.2	117.2*	34.3*	-99.8	-59.3	25.7*	29.2*
CCOC(=O)c1c(NC(=O)c2c(N)n(CCCOC)c3nc4ccccc4nc23)sc2c1CCCC2	-4.4	-8.0	-1.6	1.2	21.3	-16.6	.	.	.
N#Cc1ncc(N=Cc2ccc(N(CCCl)CCCl)cc2)s1	5.2	-2.7	-0.4	3.6	-8.9	-13.9	.	.	.
O=C(O)C1CC2(Cl)C(Cl)=C(Cl)C1(Cl)C2(Cl)Cl (stereo unspecified)	2.1	6.0	1.3	5.7	2.9	6.0	.	.	.
FC(F)(F)c1cccc(NC2=NCCS2)c1	2.1	.	-1.6	-1.9	1.8	1.9	.	.	.
C[C@]12C[C@H](O)[C@@H](O)C[C@@H]1CC[C@@H]1[C@@H]2CC[C@]2(C)C(=O)CC[C@@H]12	-1.3	.	0.7	-0.7	-2.5	-6.5	.	.	.
CCC1(C)OC(c2ccccc2)=C/C(=C/C=C2C(=O)NC(=O)NC2=O)O1 (stereo unspecified)	-5.8	-8.1	11.7	78.1*	-21.5	21.2	138.7*	-16.1	50.7*
CCN(CC)c1ccc(/C=C2/C(=O)NC(=O)N(Cc3ccco3)C2=O)cc1	1.3	5.0	0.7	63.1*	-3.7	68.4*	56.0*	19.2*	0.3	DNMT1 inh conf=1.5;Beacon interf=-1.0
CC(=O)O[C@H]1CC[C@@]2(C)[C@H](C1)C(=O)C[C@H]1[C@@H]3CC[C@@H]4[C@@H](CN5C[C@@H](C)CC[C@H]5[C@@]4(C)O)[C@@H]3C[C@@H]12	-0.8	5.2	2.6	-5.7	-1.1	0.8	.	.	.
N#CC1c2ccccc2-n2nncc2CN1S(=O)(=O)c1cc(Cl)cc(Cl)c1 (stereo unspecified)	-2.0	-4.2	-3.1	-2.8	3.1	3.4	.	.	.
O=C1NC(=O)N(c2cccc(Cl)c2)C(=O)/C1=C\c1ccc(Sc2nc3ccccc3[nH]2)o1	-2.8	8.9	7.6	37.9*	32.3	23.5	8.2	-7.5	25.2*
COc1cccc(C(c2nnnn2-c2c(C)cccc2C)N2CCC(n3c(=O)[nH]c4ccccc43)CC2)c1OC (stereo unspecified)	1.3	.	5.1	1.9	6.4	-16.9	.	.	.
CN1CCC2(CC1)N=C(c1ccc(F)cc1)C(=S)N2	78.3*	-1.3	0.9	-2.9	-2.9	1.1	.	.	.	STEP inh conf=27.8*
CCn1nc(/C=C/c2ccccc2)nc2c(=O)n(C)c(=O)nc1-2	69.2*	-9.0	61.5*	59.2*	35.3	108.3*	8.6	3.4	-29.9
COc1ccc(N2C(=O)NC(=O)/C(=C\c3ccc([N+](=O)[O-])s3)C2=O)cc1	6.4	3.1	5.9	3.2	21.3	15.6	.	.	.
COc1ccc(/C=C2/C(=O)N(Cc3ccco3)C(=O)N(C(C)C)C2=O)cc1	-3.1	-10.3	3.0	98.8*	43.1*	94.4*	1.4	11.5	55.6*
Cc1ccccc1NC(=O)c1cc(-c2ccccc2)n(CCCN2CCOCC2)c1C	3.2	-9.8	-3.0	2.9	2.6	2.0	.	.	.
C[C@H]1CN([C@@H](C)CO)C(=O)CCCn2nncc2CO[C@H]1CN(C)C(=O)Oc1ccc2ccccc2c1	-2.4	.	-0.2	-0.7	4.8	3.6	.	.	.
COc1ccccc1N1C(=O)NC(=O)/C(=C/c2ccc([N+](=O)[O-])s2)C1=O	.	0.3	.	.	.	.	.	.	.
CC[C@H]1CN2CCC1C[C@H]2[C@H](O)c1ccnc2ccc(OC)cc12 (stereo partly specified)	48.2*	-8.8	65.1*	-3.6	55.5*	44.8	.	.	.	STEP inh conf=9.4
O=C1NC(=O)N(Cc2ccc(F)cc2)C(=O)/C1=C\c1ccc([N+](=O)[O-])s1	6.4	5.3	26.9	35.4*	57.9*	48.8	34.1	15.1*	-0.3
COC(=O)C1=C(c2ccc(OCc3ccccc3)cc2)C[C@@H]2CC[C@H]1N2C(=O)NC1CCN(Cc2ccccc2)CC1	-4.5	4.9	-0.4	-3.4	-4.4	-13.9	.	.	.
COc1ccc(CN2C(=O)NC(=O)/C(=C/c3ccc([N+](=O)[O-])s3)C2=O)cc1	8.7	14.1	34.5	42.2*	64.8*	50.8*	35.1	12.2	3.8
Cc1cc(C)cc(N2C(=O)/C(=C\c3ccc(N4CCN(C)CC4)o3)C(=O)NC2=S)c1	-0.8	-13.3	11.6	75.6*	-211.2	1.5	102.7*	-48.3*	-59.0
O=C1NC(=O)N(c2ccc3c(c2)OCO3)C(=O)/C1=C/c1ccc(N2CCCCC2)o1	0.4	-11.9	14.7	141.1	-79.3	1.1	.	.	.
CCOCCCn1c(N)c(C(=O)Nc2sc3c(c2C(=O)OC)CCCC3)c2nc3ccccc3nc21	-1.0	-3.7	3.3	52.0*	35.9	15.2	92.7*	0.2	1.3
